Source: ChEMBL document CHEMBL3616472, “Design, synthesis and structure-activity relationship studies of novel phenoxyacetamide-based free fatty acid receptor 1 agonists for the treatment of type 2 diabetes” (Bioorg Med Chem, 2015)
Active and inactive are the calls of the source. No cut-off for these calls is given here.

What was measured:
[1] = molecular target: T1, Free fatty acid receptor 1 (Homo sapiens, UniProt O14842); assay: Agonist activity at human FFA1 expressed in CHO cells assessed as induction of receptor activation by measuring Ca2+influx at 100 nM incubated for by FLIPR method; assay type: functional, cell-based
T1 sequence (O14842 whole entry): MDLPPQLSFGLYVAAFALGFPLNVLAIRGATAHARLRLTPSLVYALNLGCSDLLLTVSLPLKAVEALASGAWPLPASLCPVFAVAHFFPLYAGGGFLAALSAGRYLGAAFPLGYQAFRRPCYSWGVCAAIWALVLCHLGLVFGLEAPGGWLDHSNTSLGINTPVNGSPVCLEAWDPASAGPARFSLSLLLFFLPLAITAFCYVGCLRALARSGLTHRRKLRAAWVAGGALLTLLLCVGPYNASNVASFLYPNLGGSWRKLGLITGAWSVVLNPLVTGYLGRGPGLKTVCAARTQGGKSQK
Method in brief: (§1)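 CHO cells stably expressing human FFA1 (NM_005303), seeded 15 K cells/well, grown 16 h at 37 °C in 5% CO2. Compounds added and Ca2+ flux read on FLIPR Tetra. Activity expressed as (A−B)/(C−B)×100, with C from 10 µM γ-linolenic acid and B from vehicle. Single-concentration data are means of three independent experiments; EC50 values are means of three determinations.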

[2] = molecular target: T1, Free fatty acid receptor 1; assay: Agonist activity at human FFA1 expressed in CHO cells assessed as induction of receptor activation by measuring Ca2+influx incubated for by FLIPR method; assay type: functional, cell-based; method in brief: as §1
[3] = Lipophilicity, logD of the compound at pH 7.4 by shake flask method; assay type: physicochemical; settings: buffer
Method in brief: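 Shake-flask method with 1-octanol and buffer at pH 7.4, shaken at 700 rpm for 24 h, then left 1 h to separate. Octanol phase diluted ×10; both phases analysed by HPLC at 254 nm in duplicate. logD taken as the octanol/buffer peak-area ratio, corrected using two calibration points per compound per solvent. Three independent experiments.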

[4] = molecular target: T1, Free fatty acid receptor 1; assay: Agonist activity at human FFA1 expressed in CHO cells assessed as induction of receptor activation by measuring Ca2+influx at 300 nM incubated for by FLIPR method; assay type: functional, cell-based
Method in brief: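 CHO cells stably expressing human FFA1, seeded 15 K cells/well and grown 16 h at 37 °C. Response normalised as (A−B)/(C−B)×100 between vehicle (B) and 10 µM γ-linolenic acid (C).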

Mus musculus [5] = assay: Hypoglycemic activity in STZ-induced type-2 diabetic C57BL/6 mouse assessed as reduction in blood glucose level at 50 mg/kg, po by OGTT method; assay type: functional, organism-based
Method in brief: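 Male C57BL/6 mice fed 45%-fat diet for 4 weeks, given STZ ip at 80 mg/kg, then fed high-fat diet for 4 more weeks. Mice with fasting glucose ≥11.1 mmol/L were used. After a 12 h fast (n = 6/group, with a normal-mouse control group), 50 mg/kg was given orally in 0.5% CMC, then 2 g/kg glucose orally 30 min later. Glucose read by test strip from −30 to 120 min; Student's t-test.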

Mus musculus [6] = assay: Hypoglycemic activity in normal ICR mouse assessed as reduction in blood glucose level at 20 to 80 mg/kg, po by OGTT method; assay type: functional, organism-based
Method in brief: (§2)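 Male ICR mice, 10 weeks old, fasted 12 h and randomised into groups (n = 6). Single oral dose in 0.5% carboxymethyl cellulose (10 mL/kg) at 20, 50 or 80 mg/kg. Oral glucose load (3 g/kg, 30% solution) given 30 min later. Tail blood sampled at −30, 0, 15, 30, 45, 60 and 120 min; mean ± SEM, two-tailed Student's t-test against vehicle.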

Mus musculus [7] = assay: Hypoglycemic activity in normal ICR mouse assessed as reduction in blood glucose level at 20 mg/kg, po by OGTT method; assay type: functional, organism-based; method in brief: as §2

CCOc1ccccc1OC(C)C(=O)Nc1ccc(OCC(=O)O)c(F)c1 (stereo unspecified) gave an Activity [1] of 8.79%.
Compound Cc1ccc(OC(C)C(=O)Nc2ccc(OCC(=O)O)c(F)c2)cc1C (stereo unspecified) has an EC50 [2] of 0.133 µM, an Activity [1] of 36.8% and a logD [3] of 0.33.
In the case of CC(C)c1cccc(OCC(=O)Nc2ccc(OCC(=O)O)c(F)c2)c1, the EC50 [2] is reported as 0.116 µM, the Activity [1] is reported as 43.3% and the logD [3] is reported as 0.15.
For COc1cccc(OCC(=O)Nc2ccc(OCC(=O)O)c(F)c2)c1, the EC50 [2] was 0.148 µM and the Activity [1] was 31.7%.
In the case of CCOc1ccc(OC(C)C(=O)Nc2ccc(OCC(=O)O)c(F)c2)cc1 (stereo unspecified), the Activity [1] is reported as 3.56%.
With Cc1ccc(C(C)C)cc1OC(C)C(=O)Nc1ccc(OCC(=O)O)c(F)c1 (stereo unspecified) the Activity [1] was 19.4%.
In the case of Cc1ccc(C(C)C)cc1OCC(=O)Nc1ccc(OCC(=O)O)c(F)c1, the Activity [1] is reported as 14.6% and the logD [3] is reported as 0.47.
Work on CCc1ccc(OCC(=O)Nc2ccc(OCC(=O)O)c(F)c2)cc1 yielded an Activity [1] of 14.6%.
Cc1ccc(C)c(OC(C)C(=O)Nc2ccc(OCC(=O)O)c(F)c2)c1 (stereo unspecified) gave an Activity [1] of 18.6%.
In the case of Cc1ccc(NC(=O)C(=O)Nc2ccc(OCC(=O)O)c(F)c2)cc1, the Activity [4] is reported as 29.9% and the Activity [1] is reported as 11.3%.
With O=C(O)COc1ccc(NC(=O)C2(C(=O)Nc3ccccc3)CC2)cc1F the Activity [4] was 34.2% and the Activity [1] was 13.6%.
In the case of Cc1cccc(NC(=O)C(=O)Nc2ccc(OCC(=O)O)c(F)c2)c1, the Activity [4] is reported as 36.3% and the Activity [1] is reported as 17.6%.
Work on O=C(O)COc1ccc(NC(=O)COc2ccc(OC(F)(F)F)cc2)cc1F yielded an Activity [1] of 6.45%.
In the case of O=C(O)COc1ccc(NC(=O)C(=O)Nc2ccccc2Cl)cc1F, the Activity [4] is reported as 27.9% and the Activity [1] is reported as 10.2%.
With CC(C)(C)c1cccc(OCC(=O)Nc2ccc(OCC(=O)O)c(F)c2)c1 the EC50 [2] was 0.122 µM, the Activity [1] was 40.2% and the logD [3] was 0.35.
COc1ccc(OCC(=O)Nc2ccc(OCC(=O)O)c(F)c2)cc1 gave an Activity [1] of 5.73%.
In the case of Cc1ccccc1OCC(=O)Nc1ccc(OCC(=O)O)c(F)c1, the Activity [1] is reported as 20.8%.
CC(C)c1ccc(OCC(=O)Nc2ccc(OCC(=O)O)c(F)c2)cc1 gave an Activity [1] of 11.8%.
In the case of CC(Oc1ccccc1)C(=O)Nc1ccc(OCC(=O)O)c(F)c1 (stereo unspecified), the EC50 [2] is reported as 0.135 µM, the Activity [1] is reported as 35.7% and the logD [3] is reported as -0.18.
With Cc1cc(C)cc(OC(C)C(=O)Nc2ccc(OCC(=O)O)c(F)c2)c1 (stereo unspecified) the Activity [1] was 25.7%.
Work on O=C(O)COc1ccc(NC(=O)Cc2ccccc2)cc1F yielded an Activity [4] of 39.6% and an Activity [1] of 19.9%.
Work on O=C(O)COc1ccc(NC(=O)c2ccccc2)cc1F yielded an Activity [4] of 12.8% and an Activity [1] of 3.56%.
In the case of Cc1cccc(OCC(=O)Nc2ccc(OCC(=O)O)c(F)c2)c1, the EC50 [2] is reported as 0.108 µM, the inhibition (Mus musculus [5]) is reported as “Active” and the Activity [1] is reported as 45.4%. For the same compound, the inhibition (Mus musculus [6]) was “Dose-dependent effect” and the logD [3] was -0.99.
Work on O=C(O)COc1ccc(NC(=O)COc2ccccc2)cc1F yielded an Activity [4] of 58.7%, an Activity [1] of 29.8% and a logD [3] of -1.25.
Cc1cc(OCCCS(C)(=O)=O)cc(C)c1-c1cccc(COc2ccc(OCC(=O)O)c(F)c2)c1 gave an Activity [4] of 67.3%, an Activity [1] of 54.9% and a logD [3] of 2.31.
Work on O=C(O)COc1ccc(NC(=O)Nc2ccccc2)cc1F yielded an Activity [4] of 23.7% and an Activity [1] of 8.47%.
With CC(Oc1cccc(C(C)(C)C)c1)C(=O)Nc1ccc(OCC(=O)O)c(F)c1 (stereo unspecified) the EC50 [2] was 0.14 µM, the Activity [1] was 32.8% and the logD [3] was 0.63.
COc1ccccc1NC(=O)C(=O)Nc1ccc(OCC(=O)O)c(F)c1 gave an Activity [4] of 19.9% and an Activity [1] of 6.78%.
Compound O=C(O)COc1ccc(NC(=O)C(=O)Nc2ccccc2)cc1F has an Activity [4] of 26.5% and an Activity [1] of 9.78%.
Compound CC(Oc1cccc(C(F)(F)F)c1)C(=O)Nc1ccc(OCC(=O)O)c(F)c1 (stereo unspecified) has an Activity [1] of 12.7%.
With Cc1cc(OCCCS(C)(=O)=O)cc(C)c1-c1cccc(COc2ccc3c(c2)OC[C@H]3CC(=O)O)c1 the inhibition (Mus musculus [7]) was “Active” and the logD [3] was 2.43.
O=C(O)COc1ccc(NC(=O)COc2cccc(C(F)(F)F)c2)cc1F gave an Activity [1] of 11.3%.
In the case of CC(C)(C)c1ccc(OCC(=O)Nc2ccc(OCC(=O)O)c(F)c2)cc1, the Activity [1] is reported as 7.65%.
Compound Cc1ccc(OCC(=O)Nc2ccc(OCC(=O)O)c(F)c2)cc1 has an EC50 [2] of 0.148 µM and an Activity [1] of 31.2%.
In the case of CC(C)(Oc1ccccc1)C(=O)Nc1ccc(OCC(=O)O)c(F)c1, the Activity [1] is reported as 3.56%.
In the case of CC(Oc1ccccc1F)C(=O)Nc1ccc(OCC(=O)O)c(F)c1 (stereo unspecified), the EC50 [2] is reported as 0.136 µM, the Activity [1] is reported as 35.1% and the logD [3] is reported as 0.07.
Work on O=C(O)COc1ccc(NC(=O)C(=O)Nc2cccc(Cl)c2)cc1F yielded an Activity [4] of 33.7% and an Activity [1] of 13.3%.
